Test results taken from ChEMBL document CHEMBL1123986, “Oral absorption of cephalosporin antibiotics. 2. Expanded structure-activity relationships of 7-(arylacetamido)-3-substituted cephalosporins” (1988).
Converted amounts (≈) assume the structure as drawn.

Assays:
Streptococcus pneumoniae [1] = experiment: Minimum inhibitory concentration against Streptococcus pneumoniae; type: functional
Summary of the method: (§1)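 Agar dilution MIC in μg/mL. […] Organisms not run are marked not tested.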

Haemophilus influenzae [2] = experiment: (§2) Minimum inhibitory concentration against Haemophilus influenzae; type: functional; summary of the method: as §1
Klebsiella pneumoniae = experiment: Minimum inhibitory concentration against Klebsiella pneumoniae; type: functional; summary of the method: as §1
Escherichia coli = experiment: Minimum inhibitory concentration against Escherichia coli; type: functional; summary of the method: as §1
Salmonella typhi = experiment: Minimum inhibitory concentration against Salmonella typhi; type: functional, Salmonella enterica subsp. enterica serovar Typhi; conditions: Salmonella enterica
Mus musculus [3] = experiment: Effective dose administered subcutaneously (sc) to 19-21-g random sex ICR mice at 1 hr and 5 hr intervals after intraperitoneal administration of Staphylococcus aureus; type: functional
Summary of the method: (§3)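 Mouse protection: random-sex ICR mice, 19–21 g, challenged intraperitoneally from a frozen organism pool giving 50–500 LD50 per challenge dose. Drug given sc or po at 1 and 5 h post-infection. Five 2-fold dilution levels per compound, eight mice per dilution.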

Klebsiella aerogenes = experiment: Minimum inhibitory concentration against Enterobacter aerogenes; type: functional; summary of the method: as §1
Mus musculus [4] = experiment: Effective dose administered orally (po) to 19-21-g random sex ICR mice at 1 hr and 5 hr intervals after intraperitoneal administration of Streptococcus pneumoniae; type: functional; summary of the method: as §3
[5] = Ratio of ED50 value evaluated in Staphylococcus aureus by po to sc administration; type: functional
Summary of the method: (§4)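 Oral/subcutaneous effective-dose ratio. Both routes were dosed in random-sex ICR mice of 19–21 g at 1 and 5 h after an intraperitoneal challenge of 50–500 LD50 from a frozen organism pool. Each route used five 2-fold dilution levels with eight mice per level, and the po value was divided by the sc value.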

Streptococcus pyogenes [6] = experiment: Minimum inhibitory concentration against Streptococcus pyogenes; type: functional; summary of the method: as §1
Streptococcus pyogenes [7] = experiment: Efficacy against mouse infections caused by Streptococcus pyogenes measured as Minimum inhibitory concentration
Staphylococcus aureus [8] = experiment: Minimum inhibitory concentration against Staphylococcus aureus; type: functional; summary of the method: as §1
Mus musculus [9] = experiment: Effective dose administered orally (po) to 19-21-g random sex ICR mice at 1 hr and 5 hr intervals after intraperitoneal Staphylococcus aureus; type: functional; summary of the method: as §3
Mus musculus [10] = experiment: Effective dose administered orally (po) to 19-21-g random sex ICR mice at 1 hr and 5 hr intervals after intraperitoneal Streptococcus pyogenes; type: functional; summary of the method: as §3
Streptococcus pneumoniae [11] = experiment: Efficacy against mouse infections caused by S. Pneumoniae measured as Minimum inhibitory concentration
Haemophilus influenzae [12] = experiment: as §2; type: functional; summary of the method: as §1; remark: listed apart in the source
Staphylococcus aureus [13] = experiment: Efficacy against mouse infections caused by Staphylococcus aureus measured as Minimum inhibitory concentration
Mus musculus [14] = experiment: Effective dose administered subcutaneously (sc) to 19-21-g random sex ICR mice at 1 hr and 5 hr intervals after intraperitoneal administration of Streptococcus pneumoniae; type: functional; summary of the method: as §3
Mus musculus [15] = experiment: Effective dose administered subcutaneously (sc) to 19-21-g random sex ICR mice at 1 hr and 5 hr intervals after intraperitoneal administration of Streptococcus pyogenes; type: functional; summary of the method: as §3
[16] = Ratio of ED50 value evaluated in Streptococcus pyogenes by po to sc administration; type: functional; summary of the method: as §4

Structure (SMILES)	MIC (Streptococcus pneumoniae [1]) [µg/mL]	MIC (Haemophilus influenzae [2]) [µg/mL]	MIC (Klebsiella pneumoniae) [µg/mL]	MIC (Escherichia coli) [µg/mL]	MIC (Salmonella typhi) [µg/mL]	ED50 (Mus musculus [3])	MIC (Klebsiella aerogenes) [µg/mL]	ED50 (Mus musculus [4])	Ratio [5]	MIC (Streptococcus pyogenes [6]) [µg/mL]	MIC (Streptococcus pyogenes [7]) [µg/mL]	MIC (Staphylococcus aureus [8]) [µg/mL]	ED50 (Mus musculus [9])	ED50 (Mus musculus [10])	MIC (Streptococcus pneumoniae [11]) [µg/mL]	MIC (Haemophilus influenzae [12]) [µg/mL]	MIC (Staphylococcus aureus [13]) [µg/mL]	ED50 (Mus musculus [14])	ED50 (Mus musculus [15])	Ratio [16]
O=C(Cc1csc2ccc(Cl)cc12)N[C@@H]1C(=O)N2C(C(=O)O)=C(Cl)CS[C@H]12	0.015 (≈ 0.0338 µM)	2 (≈ 4.51 µM)	64 (≈ 144 µM)	128 (≈ 289 µM)	128 (≈ 289 µM)	–	–	–	–	–	–	–	–	–	–	–	–	–	–	–
O=C(Cc1csc2ccccc12)N[C@@H]1C(=O)N2C(C(=O)O)=CCS[C@H]12	0.25 (≈ 0.668 µM)	4 (≈ 10.7 µM)	> 128	64 (≈ 171 µM)	> 128	0.8 2mg kg-1	> 128	>10 2mg kg-1	3.6	0.06 (≈ 0.16 µM)	0.06 (≈ 0.16 µM)	0.25 (≈ 0.668 µM)	2.9 2mg kg-1	>10 2mg kg-1	0.25 (≈ 0.668 µM)	0.5 (≈ 1.34 µM)	0.25 (≈ 0.668 µM)	>10 2mg kg-1	8.2 2mg kg-1	–
CO/N=C/c1ccc(OCC(=O)N[C@@H]2C(=O)N3C(C(=O)O)=C(Cl)CS[C@H]23)cc1	0.06 (≈ 0.141 µM)	4 (≈ 9.39 µM)	> 128	> 128	> 128	–	> 128	–	–	0.03 (≈ 0.0704 µM)	–	0.25 (≈ 0.587 µM)	–	–	–	1 (≈ 2.35 µM)	–	–	–	–
O=C(COc1ccc([N+](=O)[O-])cc1)N[C@@H]1C(=O)N2C(C(=O)O)=C(Cl)CS[C@H]12	0.03 (≈ 0.0725 µM)	2 (≈ 4.83 µM)	> 128	> 128	> 128	–	> 128	–	–	0.015 (≈ 0.0362 µM)	–	0.25 (≈ 0.604 µM)	–	–	–	1 (≈ 2.42 µM)	–	–	–	–
CC1=C(C(=O)O)N2C(=O)[C@@H](NC(=O)Cc3csc4ccccc34)[C@H]2SC1	1 (≈ 2.57 µM)	32 (≈ 82.4 µM)	> 128	> 128	> 128	–	> 128	–	–	0.5 (≈ 1.29 µM)	–	1 (≈ 2.57 µM)	–	–	–	1 (≈ 2.57 µM)	–	–	–	–
O=C(Cc1ccccc1)N[C@@H]1C(=O)N2C(C(=O)O)=C(Cl)CS[C@H]12	0.125 (≈ 0.354 µM)	–	–	–	4 (≈ 11.3 µM)	–	128 (≈ 363 µM)	–	–	–	–	–	–	–	–	–	–	–	–	–
Nc1n[nH]c(SCC(=O)N[C@@H]2C(=O)N3C(C(=O)O)=C(Cl)CS[C@H]23)n1	2 (≈ 5.12 µM)	4 (≈ 10.2 µM)	8 (≈ 20.5 µM)	16 (≈ 40.9 µM)	8 (≈ 20.5 µM)	–	> 128	–	–	1 (≈ 2.56 µM)	–	4 (≈ 10.2 µM)	–	–	–	2 (≈ 5.12 µM)	–	–	–	–
COc1ccc(CC(=O)N[C@@H]2C(=O)N3C(C(=O)O)=C(Cl)CS[C@H]23)cc1	0.125 (≈ 0.327 µM)	1 (≈ 2.61 µM)	32 (≈ 83.6 µM)	64 (≈ 167 µM)	32 (≈ 83.6 µM)	–	> 128	–	–	0.125 (≈ 0.327 µM)	–	0.5 (≈ 1.31 µM)	–	–	–	1 (≈ 2.61 µM)	–	–	–	–
O=C(Cc1ccc(O)cc1)N[C@@H]1C(=O)N2C(C(=O)O)=C(Cl)CS[C@H]12	0.25 (≈ 0.678 µM)	–	–	–	8 (≈ 21.7 µM)	–	–	–	–	–	–	–	–	–	–	–	–	–	–	–
COC1=C(C(=O)O)N2C(=O)[C@@H](NC(=O)Cc3noc(C(Cl)(Cl)Cl)n3)[C@H]2SC1	4 (≈ 8.74 µM)	32 (≈ 69.9 µM)	> 128	> 128	> 128	–	> 128	–	–	4 (≈ 8.74 µM)	–	16 (≈ 35 µM)	–	–	–	32 (≈ 69.9 µM)	–	–	–	–
O=C(Cc1csc(-c2ccccc2)n1)N[C@@H]1C(=O)N2C(C(=O)O)=C(Cl)CS[C@H]12	–	–	–	–	> 128	–	> 128	–	–	–	–	–	–	–	–	–	–	–	–	–
O=C(COc1ccccc1)N[C@@H]1C(=O)N2C(C(=O)O)=C(Cl)CS[C@H]12	0.125 (≈ 0.339 µM)	–	–	–	64 (≈ 174 µM)	–	–	–	–	–	–	–	–	–	–	–	–	–	–	–
C=CC1=C(C(=O)O)N2C(=O)[C@@H](NC(=O)Cc3csc4ccccc34)[C@H]2SC1	0.06 (≈ 0.15 µM)	4 (≈ 9.99 µM)	> 128	> 128	> 128	0.76 2mg kg-1	> 128	>16 2mg kg-1	4.1	0.015 (≈ 0.0375 µM)	0.03 (≈ 0.0749 µM)	0.125 (≈ 0.312 µM)	3.12 2mg kg-1	14.7 2mg kg-1	0.03 (≈ 0.0749 µM)	4 (≈ 9.99 µM)	0.125 (≈ 0.312 µM)	8.4 2mg kg-1	3.54 2mg kg-1	4.2
Nc1nc2cc(CC(=O)N[C@@H]3C(=O)N4C(C(=O)O)=C(Cl)CS[C@H]34)ccc2s1	0.06 (≈ 0.141 µM)	0.5 (≈ 1.18 µM)	64 (≈ 151 µM)	64 (≈ 151 µM)	64 (≈ 151 µM)	3.54 mg/kg	> 128	> 10 mg/kg	–	0.06 (≈ 0.141 µM)	0.03 (≈ 0.0706 µM)	0.25 (≈ 0.588 µM)	> 10 mg/kg	10 mg/kg	0.06 (≈ 0.141 µM)	0.5 (≈ 1.18 µM)	0.25 (≈ 0.588 µM)	2.3 mg/kg	0.9 mg/kg	11
